Results reported in ChEMBL document CHEMBL1138110, “Microwave-assisted synthesis of N-alkylated benzotriazole derivatives: antimicrobial studies” (2006).
Counter-ions that a name gives are not always drawn.

Assays:
Aspergillus niger [1] = experiment: Antifungal activity against Aspergillus niger by disk diffusion method at 10 ug/disk; type: functional, organism-based
Summary of the method: (§1)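 Fungi kept on potato dextrose agar at 28 °C. Conidia scraped from 5–15 day PDA cultures into water, cotton-filtered, and adjusted by hemocytometer to ~10^6 CFU/mL. Disks carried 10 µg; DMSO-only disks as negative control. Plates held at 4 °C ≥2 h, then 28 °C; inhibition zone diameter (mm) read after 48 h. Mean of three determinations.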

Fusarium verticillioides [2] = experiment: Antifungal activity against Fusarium moniliforme by disk diffusion method at 10 ug/disk; type: functional, organism-based; summary of the method: as §1
Fusarium oxysporum [3] = experiment: Antifungal activity against Fusarium oxysporum by disk diffusion method at 10 ug/disk; type: functional, organism-based; summary of the method: as §1
Aspergillus flavus [4] = experiment: Antifungal activity against Aspergillus flavus by disk diffusion method at 10 ug/disk; type: functional, organism-based; summary of the method: as §1
Trichoderma [5] = experiment: Antifungal activity against Trichoderma species by disk diffusion method at 10 ug/disk; type: functional, organism-based; summary of the method: as §1
Xanthomonas oryzae [6] = experiment: Antibacterial activity against Xanthomonas oryzae by disk diffusion method at 25 ug/disk; type: functional; settings: read-out: IZ
Aspergillus niger [7] = experiment: Antifungal activity against Aspergillus niger by disk diffusion method at 25 ug/disk; type: functional; settings: read-out: IZ
Summary of the method: (§2)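 Fungi kept on potato dextrose agar at 28 °C; conidia scraped from 5–15 day PDA cultures into distilled water, filtered through sterile cotton, resuspended, adjusted by hemocytometer to about 10^6 CFU/mL. Paper disks bore 25 µg compound, 10 µg nystatin reference, or DMSO alone. Plates at 4 °C ≥2 h, then 28 °C; zone diameter (mm) read at 48 h; mean of three determinations.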

Escherichia coli [8] = experiment: Antibacterial activity against Escherichia coli by disk diffusion method at 25 ug/disk; type: functional; settings: read-out: IZ
Summary of the method: (§3)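 Bacteria kept on LB agar, grown in LB broth, spun 10,000 rpm 5 min, pellet taken up in double-distilled water, density set by hemocytometer to about 10^4 CFU/mL for plate inoculation. Paper disks carried 25 µg test compound or 10 µg streptomycin/tetracycline reference; DMSO-only disks as negative control. Plates held at 4 °C ≥2 h, then 28 °C; inhibition zone diameter (mm) read at 24 h; mean of three determinations.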

Bacillus subtilis [9] = experiment: Antibacterial activity against Bacillus subtilis by disk diffusion method at 25 ug/disk; type: functional; settings: read-out: IZ; summary of the method: as §3
Trichoderma [10] = experiment: Antifungal activity against Trichoderma species by disk diffusion method at 25 ug/disk; type: functional; settings: read-out: IZ; summary of the method: as §2
Fusarium verticillioides [11] = experiment: Antifungal activity against Fusarium moniliforme by disk diffusion method at 25 ug/disk; type: functional; settings: read-out: IZ; summary of the method: as §2
Aspergillus flavus [12] = experiment: Antifungal activity against Aspergillus flavus by disk diffusion method at 25 ug/disk; type: functional; settings: read-out: IZ; summary of the method: as §2
Pseudomonas fluorescens [13] = experiment: Antibacterial activity against Pseudomonas fluorescens by disk diffusion method at 25 ug/disk; type: functional; settings: read-out: IZ; summary of the method: as §3
Xanthomonas campestris [14] = experiment: Antibacterial activity against Xanthomonas campestris pvs by disk diffusion method at 25 ug/disk; type: functional; settings: read-out: IZ; summary of the method: as §3
Fusarium oxysporum [15] = experiment: Antifungal activity against Fusarium oxysporum by disk diffusion method at 25 ug/disk; type: functional; settings: read-out: IZ; summary of the method: as §2
Pseudomonas fluorescens [16] = experiment: Antibacterial activity against Pseudomonas fluorescens by disk diffusion method at 10 ug/disk; type: functional; settings: read-out: IZ
Escherichia coli [17] = experiment: Antibacterial activity against Escherichia coli by disk diffusion method at 10 ug/disk; type: functional; settings: read-out: IZ; summary of the method: as §3
Bacillus subtilis [18] = experiment: Antibacterial activity against Bacillus subtilis by disk diffusion method at 10 ug/disk; type: functional; settings: read-out: IZ
Xanthomonas oryzae [19] = experiment: Antibacterial activity against Xanthomonas oryzae by disk diffusion method at 10 ug/disk; type: functional; settings: read-out: IZ
Xanthomonas campestris [20] = experiment: Antibacterial activity against Xanthomonas campestris pvs by disk diffusion method at 10 ug/disk; type: functional; settings: read-out: IZ

| Compound | inhibition zone (IZ) (Aspergillus niger [1]) [mm] | inhibition zone (IZ) (Fusarium verticillioides [2]) [mm] | inhibition zone (IZ) (Fusarium oxysporum [3]) [mm] | inhibition zone (IZ) (Aspergillus flavus [4]) [mm] | inhibition zone (IZ) (Trichoderma [5]) [mm] | zone of inhibition at 25 µg/disc (Xanthomonas oryzae [6]) [mm] | zone of inhibition at 25 µg/disc (Aspergillus niger [7]) [mm] | zone of inhibition at 25 µg/disc (Escherichia coli [8]) [mm] | zone of inhibition at 25 µg/disc (Bacillus subtilis [9]) [mm] | zone of inhibition at 25 µg/disc (Trichoderma [10]) [mm] | zone of inhibition at 25 µg/disc (Fusarium verticillioides [11]) [mm] | zone of inhibition at 25 µg/disc (Aspergillus flavus [12]) [mm] | zone of inhibition at 25 µg/disc (Pseudomonas fluorescens [13]) [mm] | zone of inhibition at 25 µg/disc (Xanthomonas campestris [14]) [mm] | zone of inhibition at 25 µg/disc (Fusarium oxysporum [15]) [mm] | zone of inhibition at 10 µg/disc (Pseudomonas fluorescens [16]) [mm] | zone of inhibition at 10 µg/disc (Escherichia coli [17]) [mm] | zone of inhibition at 10 µg/disc (Bacillus subtilis [18]) [mm] | zone of inhibition at 10 µg/disc (Xanthomonas oryzae [19]) [mm] | zone of inhibition at 10 µg/disc (Xanthomonas campestris [20]) [mm] |
| --- | --- | --- | --- | --- | --- | --- | --- | --- | --- | --- | --- | --- | --- | --- | --- | --- | --- | --- | --- | --- |
| NYSTATIN | 8 | 12 | 14 | 10 | 16 |  |  |  |  |  |  |  |  |  |  |  |  |  |  |  |
| Cc1cc2c(cc1Cn1nnc3ccccc31)OCO2 |  |  |  |  |  | 19 | 16 | 20 | 18 | 20 | 18 | 19 | 22 | 18 | 22 |  |  |  |  |  |
| COc1cc(Br)c(Cn2nnc3ccccc32)cc1OC |  |  |  |  |  |  | 9 | 15 | 12 | 16 | 13 | 10 | 18 | 12 | 14 |  |  |  |  |  |
| CN[C@@H]1[C@H](O[C@H]2[C@H](O[C@H]3[C@H](O)[C@@H](O)[C@H](N=C(N)N)[C@@H](O)[C@@H]3N=C(N)N)O[C@@H](C)[C@]2(O)C=O)O[C@@H](CO)[C@H](O)[C@H]1O [STREPTOMYCIN SULFATE] |  |  |  |  |  |  |  |  |  |  |  |  |  |  |  | 18 | 14 | 12 |  |  |
| O=[N+]([O-])c1ccc(Cn2nnc3ccccc32)cc1 |  |  |  |  |  |  | 5 | 7 | 6 | 11 | 8 | 7 | 8 | 4 | 9 |  |  |  |  |  |
| CCCCn1nnc2ccccc21 |  |  |  |  |  | 12 | 8 | 14 | 13 | 15 | 12 | 11 | 19 | 12 | 14 |  |  |  |  |  |
| CCCn1nnc2ccccc21 |  |  |  |  |  | 2 | 5 | 4 | 6 | 1 | 4 | 4 | 1 | 3 | 6 |  |  |  |  |  |
| O=C(Cn1nnc2ccccc21)c1ccc(Cl)cc1 |  |  |  |  |  | 2 | 4 | 5 | 6 | 2 | 3 | 5 | 3 | 4 | 6 |  |  |  |  |  |
| N#Cc1ccccc1-c1ccc(Cn2nnc3ccccc32)cc1 |  |  |  |  |  | 15 | 14 | 18 | 16 | 18 | 17 | 17 | 21 | 16 | 20 |  |  |  |  |  |
| CN(C)[C@@H]1C(O)=C(C(N)=O)C(=O)[C@@]2(O)C(O)=C3C(=O)c4c(O)cccc4[C@@](C)(O)[C@H]3C[C@@H]12 [TETRACYCLINE] |  |  |  |  |  |  |  |  |  |  |  |  |  |  |  |  |  |  | 11 | 12 |
